Results: article PMC10238757 (Pharmacology Research & Perspectives, 2023)

Legend:
Type in all cases: in vivo, human
[1] = Single ascending dose
How it was run: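 Healthy participants, double-blind cross-over between 2 cohorts of 9, randomized 6:3 drug:placebo each period. Single oral doses of 10–800 mg right after a moderate-fat breakfast (600 calories, 30% fat). Plasma sampled to 360 h (protocol first set 96 h); LLOQ 10 ng/mL. Non-compartmental analysis; dose proportionality by power model.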

[2] = tested on: healthy participants; assay: Safety and tolerability, multiple ascending dose; settings: for Abdominal pain, n occurrences (% of cohort) / All-cause AEs Grade 2, n occurrences (% of cohort) / All-cause AEs Grade 3/4, n occurrences (% of cohort) / All-cause AEs, n occurrences (% of cohort) / Constipation, n occurrences (% of cohort) / Diarrhea, n occurrences (% of cohort) / Drug-related AEs Grade 2, n occurrences (% of cohort) / Drug-related AEs Grade 3/4, n occurrences (% of cohort) / Drug-related AEs, n occurrences (% of cohort) / Headache, n occurrences (% of cohort) / MDSD, n occurrences (% of cohort): N=7
How it was run: (§1)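 AEs in healthy participants given oral test compound or placebo, recorded with grade and relation to treatment. Laboratory analyses, clinical parameters and suicidality were also monitored. Observation ran 360 h after dosing. Summaries were descriptive, with no formal statistics; parts 1–2 blinded and placebo-controlled, part 3 open-label.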

[3] = tested on: healthy participants; assay: Safety and tolerability, relative bioavailability and food effect
How it was run: as §1

## C=C(C)[C@@H]1CC[C@]2(NCCN3CCS(=O)(=O)CC3)CC[C@]3(C)[C@H](CC[C@@H]4[C@@]5(C)CC=C(C6=CC[C@@](COc7ncccc7C#N)(C(=O)O)CC6)C(C)(C)[C@@H]5CC[C@]43C)[C@@H]12 [GSK'937]
[1]; SAD 800 mg
  t max, h median (range): 18.08 (12.1–24.1) h
[1]; after the 10-mg dose
  time up to which concentrations were quantifiable: up to 96 h
[1]; after the 30-mg dose, 5 of 6 participants
  time up to which concentrations were quantifiable: ≤ 264 h
[1]; all other doses except 1 individual in the 80-mg cohort
  time up to which concentrations were quantifiable: ≤ 360 h
[1]; human, plasma, oral, 10 mg
  AUC(0-t): 2490 ng·h/mL
  Cmax: 39.2 ng/mL
[1]; human, plasma, oral, 10 mg, t max, h median (range), SAD 10 mg
  Tmax: 6.98 h
[1]; human, plasma, oral, 30 mg
  Cmax: 127 ng/mL
[1]; human, plasma, oral, 30 mg, t 1/2 GM (%CVb), SAD 30 mg
  half-life: 3.16 days
[1]; human, plasma, oral, 30 mg, t max, h median (range), SAD 30 mg
  Tmax: 8 h
[1]; human, plasma, oral, 80 mg
  Cmax: 310 ng/mL
[1]; human, plasma, oral, 80 mg, t 1/2 GM (%CVb), SAD 80 mg
  half-life: 3.3 days
[1]; human, plasma, oral, 80 mg, t max, h median (range), SAD 80 mg
  Tmax: 7.98 h
[1]; human, plasma, oral, 160 mg
  Cmax: 529 ng/mL
[1]; human, plasma, oral, 160 mg, t 1/2 GM (%CVb), SAD 160 mg
  half-life: 3.83 days
[1]; human, plasma, oral, 160 mg, t max, h median (range), SAD 160 mg
  Tmax: 7.95 h
[1]; human, plasma, oral, 320 mg
  Cmax: 1010 ng/mL
[1]; human, plasma, oral, 320 mg, t 1/2 GM (%CVb), SAD 320 mg
  half-life: 4.03 days
[1]; human, plasma, oral, 320 mg, t max, h median (range), SAD 320 mg
  Tmax: 6.99 h
[1]; human, plasma, oral, 640 mg
  Cmax: 1460 ng/mL
[1]; human, plasma, oral, 640 mg, t 1/2 GM (%CVb), SAD 640 mg
  half-life: 3.44 days
[1]; human, plasma, oral, 640 mg, t max, h median (range), SAD 640 mg
  Tmax: 7 h
[1]; human, plasma, oral, 800 mg
  Cmax: 2860 ng/mL
[1]; human, plasma, oral, 800 mg, t 1/2 GM (%CVb), SAD 800 mg
  half-life: 2.81 days
[1]; human, plasma, oral, 800 mg, t max, h median (range), SAD 800 mg
  Tmax: 18 h
[1]; human, plasma, oral, Median t max, all single doses except the 800-mg dose
  Tmax: 7 to 8 h
[1]; human, plasma, oral, t 1/2, range across doses, part 1 single doses
  half-life: 2.79 to 4.04 days
[1]; human, plasma, oral, terminal phase half-life, all doses following single and repeat dosing
  half-life: ~3 days
[2]; MAD
  changes in laboratory analyses, clinical parameters, or suicidality: No significant changes
  deaths or SAEs: no deaths or SAEs
[2]; MAD 25 mg QD
  Abdominal pain, n occurrences (% of cohort): 0
  All-cause AEs Grade 2, n occurrences (% of cohort): 0
  All-cause AEs Grade 3/4, n occurrences (% of cohort): 0
  All-cause AEs, n occurrences (% of cohort): 0
  Constipation, n occurrences (% of cohort): 0
  Diarrhea, n occurrences (% of cohort): 0
  Drug-related AEs Grade 2, n occurrences (% of cohort): 0
  Drug-related AEs Grade 3/4, n occurrences (% of cohort): 0
  Drug-related AEs, n occurrences (% of cohort): 0
  Headache, n occurrences (% of cohort): 0
  MDSD, n occurrences (% of cohort): 0
[2]; MAD 50 mg QD
  Abdominal pain, n occurrences (% of cohort): 0
  All-cause AEs Grade 2, n occurrences (% of cohort): 1 (14)
  All-cause AEs Grade 3/4, n occurrences (% of cohort): 0
  All-cause AEs, n occurrences (% of cohort): 3 (29)
  Constipation, n occurrences (% of cohort): 0
  Diarrhea, n occurrences (% of cohort): 0
  Drug-related AEs Grade 2, n occurrences (% of cohort): 0
  Drug-related AEs Grade 3/4, n occurrences (% of cohort): 0
  Drug-related AEs, n occurrences (% of cohort): 0
  Headache, n occurrences (% of cohort): 1 (14)
  MDSD, n occurrences (% of cohort): 1 (14)
[2]; MAD 100 mg QD
  Abdominal pain, n occurrences (% of cohort): 0
  All-cause AEs Grade 2, n occurrences (% of cohort): 0
  All-cause AEs Grade 3/4, n occurrences (% of cohort): 0
  All-cause AEs, n occurrences (% of cohort): 8 (71)
  Constipation, n occurrences (% of cohort): 0
  Diarrhea, n occurrences (% of cohort): 0
  Drug-related AEs Grade 2, n occurrences (% of cohort): 0
  Drug-related AEs Grade 3/4, n occurrences (% of cohort): 0
  Drug-related AEs, n occurrences (% of cohort): 1 (14)
  Headache, n occurrences (% of cohort): 0
  MDSD, n occurrences (% of cohort): 1 (14)
[2]; MAD 500 mg QW
  Abdominal pain, n occurrences (% of cohort): 1 (14)
  All-cause AEs Grade 2, n occurrences (% of cohort): 0
  All-cause AEs Grade 3/4, n occurrences (% of cohort): 0
  All-cause AEs, n occurrences (% of cohort): 7 (57)
  Constipation, n occurrences (% of cohort): 0
  Drug-related AEs Grade 2, n occurrences (% of cohort): 0
  Drug-related AEs Grade 3/4, n occurrences (% of cohort): 0
  Drug-related AEs, n occurrences (% of cohort): 3 (43)
  Headache, n occurrences (% of cohort): 0
  MDSD, n occurrences (% of cohort): 1 (14)
[3]; 100 mg PiB fed, N=15
  Abdominal pain, n occurrences (% of cohort): 0
  All-cause AEs Grade 2, n occurrences (% of cohort): 0
  All-cause AEs Grade 3/4, n occurrences (% of cohort): 0
  All-cause AEs, n occurrences (% of cohort): 2 (13)
  Constipation, n occurrences (% of cohort): 0
  Diarrhea, n occurrences (% of cohort): 0
  Drug-related AEs Grade 2, n occurrences (% of cohort): 0
  Drug-related AEs Grade 3/4, n occurrences (% of cohort): 0
  Drug-related AEs, n occurrences (% of cohort): 0
  Headache, n occurrences (% of cohort): 0
  MDSD, n occurrences (% of cohort): 0
[3]; 100 mg tablet fasted, N=15
  Abdominal pain, n occurrences (% of cohort): 0
  All-cause AEs Grade 2, n occurrences (% of cohort): 2 (13)
  All-cause AEs Grade 3/4, n occurrences (% of cohort): 0
  All-cause AEs, n occurrences (% of cohort): 7 (40)
  Constipation, n occurrences (% of cohort): 0
  Diarrhea, n occurrences (% of cohort): 0
  Drug-related AEs Grade 2, n occurrences (% of cohort): 0
  Drug-related AEs Grade 3/4, n occurrences (% of cohort): 0
  Drug-related AEs, n occurrences (% of cohort): 0
  Headache, n occurrences (% of cohort): 2 (13)
  MDSD, n occurrences (% of cohort): 0
[3]; 100 mg tablet fed, N=17
  Abdominal pain, n occurrences (% of cohort): 0
  All-cause AEs Grade 2, n occurrences (% of cohort): 3 (12)
  All-cause AEs Grade 3/4, n occurrences (% of cohort): 0
  All-cause AEs, n occurrences (% of cohort): 7 (24)
  Constipation, n occurrences (% of cohort): 0
  Diarrhea, n occurrences (% of cohort): 0
  Drug-related AEs Grade 2, n occurrences (% of cohort): 0
  Drug-related AEs Grade 3/4, n occurrences (% of cohort): 0
  Drug-related AEs, n occurrences (% of cohort): 0
  Headache, n occurrences (% of cohort): 2 (12)
  MDSD, n occurrences (% of cohort): 0
[3]; part 3
  AEs considered drug- or treatment-related: None
  changes in laboratory analyses, clinical parameters, or suicidality: No significant changes
  deaths or SAEs: No deaths or SAEs occurred
[3]; part 3 (41%)
  participants reporting AEs, n of 17: 7
